The text below walks through data of ChEMBL document CHEMBL1671636, “Role of ampD homologs in overproduction of AmpC in clinical isolates of Pseudomonas aeruginosa” (2008).

Common to all, as to assay type: functional
The subject of experiment [1] is Pseudomonas aeruginosa. In words: Antimicrobial activity against Pseudomonas aeruginosa isolate PA113 obtained from patient with cystic fibrosis by agar dilution method.
Experiment [2] deals with Pseudomonas aeruginosa. In words: Antimicrobial activity against Pseudomonas aeruginosa isolate GB61 obtained from patient with non-cystic fibrosis by Etest.
The subject of experiment [3] is Pseudomonas aeruginosa. In words: Antimicrobial activity against Pseudomonas aeruginosa isolate GB57 obtained from patient with non-cystic fibrosis by Etest.
For experiment [4], the system named is Pseudomonas aeruginosa. The experiment in a line: Antimicrobial activity against Pseudomonas aeruginosa isolate PA24 obtained from patient with cystic fibrosis by agar dilution method.
The test system of experiment [5] is Pseudomonas aeruginosa. The experiment in a line: Antimicrobial activity against Pseudomonas aeruginosa isolate TX292 obtained from patient with non-cystic fibrosis by agar dilution method.
Experiment [6] concerns Pseudomonas aeruginosa. The experiment in a line: Antimicrobial activity against Pseudomonas aeruginosa isolate 164CD obtained from patient with non-cystic fibrosis by Etest.
Experiment [7] relates to Pseudomonas aeruginosa. The experiment in a line: Antimicrobial activity against Pseudomonas aeruginosa isolate PA22 obtained from patient with cystic fibrosis by agar dilution method.
Experiment [8] relates to Pseudomonas aeruginosa. In words: Antimicrobial activity against Pseudomonas aeruginosa PAO1 by agar dilution method.
The subject of experiment [9] is Pseudomonas aeruginosa. In words: Antimicrobial activity against Pseudomonas aeruginosa isolate TX291 obtained from patient with non-cystic fibrosis by agar dilution method.
The subject of experiment [10] is Pseudomonas aeruginosa. In words: Antimicrobial activity against Pseudomonas aeruginosa isolate PA367 obtained from patient with cystic fibrosis by agar dilution method.
In experiment [11] the test system is Pseudomonas aeruginosa. In words: Antimicrobial activity against Pseudomonas aeruginosa isolate PA22 obtained from patient with cystic fibrosis by agar dilution method in presence of beta-lactamase inhibitor Tazobactam.
The subject of experiment [12] is Pseudomonas aeruginosa. In words: Antimicrobial activity against Pseudomonas aeruginosa PAO1 by Etest.
Experiment [13] deals with Pseudomonas aeruginosa. In words: Antimicrobial activity against Pseudomonas aeruginosa isolate PA24 obtained from patient with cystic fibrosis by agar dilution method in presence of beta-lactamase inhibitor Tazobactam.
The test system of experiment [14] is Pseudomonas aeruginosa. In words: Antimicrobial activity against Pseudomonas aeruginosa isolate GB57 obtained from patient with non-cystic fibrosis by Etest in presence of beta-lactamase inhibitor Tazobactam.
Experiment [15] concerns Pseudomonas aeruginosa. The experiment in a line: Antimicrobial activity against Pseudomonas aeruginosa isolate PA367 obtained from patient with cystic fibrosis by agar dilution method in presence of beta-lactamase inhibitor Tazobactam.
Experiment [16] concerns Pseudomonas aeruginosa. The experiment in a line: Antimicrobial activity against Pseudomonas aeruginosa isolate 164CD obtained from patient with non-cystic fibrosis by Etest in presence of beta-lactamase inhibitor Tazobactam.
Experiment [17] deals with Pseudomonas aeruginosa. The experiment in a line: Antimicrobial activity against Pseudomonas aeruginosa PAO1 by agar dilution method in presence of beta-lactamase inhibitor Tazobactam.
The test system of experiment [18] is Pseudomonas aeruginosa. The experiment in a line: Antimicrobial activity against Pseudomonas aeruginosa isolate PA113 obtained from patient with cystic fibrosis by agar dilution method in presence of beta-lactamase inhibitor Tazobactam.
Experiment [19] deals with Pseudomonas aeruginosa. In words: Antimicrobial activity against Pseudomonas aeruginosa isolate TX291 obtained from patient with non-cystic fibrosis by Etest in presence of beta-lactamase inhibitor Tazobactam.
Experiment [20] relates to Pseudomonas aeruginosa. In words: Antimicrobial activity against Pseudomonas aeruginosa isolate 164CD obtained from patient with non-cystic fibrosis by agar dilution method.
Experiment [21] has as its system Pseudomonas aeruginosa. The experiment in a line: Antimicrobial activity against Pseudomonas aeruginosa isolate GB61 obtained from patient with non-cystic fibrosis by Etest in presence of beta-lactamase inhibitor Tazobactam.
In experiment [22] the test system is Pseudomonas aeruginosa. In words: Antimicrobial activity against Pseudomonas aeruginosa isolate TX292 obtained from patient with non-cystic fibrosis by Etest in presence of beta-lactamase inhibitor Tazobactam.
The subject of experiment [23] is Pseudomonas aeruginosa. In words: Antimicrobial activity against Pseudomonas aeruginosa isolate 164CD harboring beta-lactamase AmpDh3 Ile67Thr mutant obtained from patient with non-cystic fibrosis by agar dilution method.
The subject of experiment [24] is Pseudomonas aeruginosa. In words: Antimicrobial activity against Pseudomonas aeruginosa isolate PA24 obtained from patient with cystic fibrosis harboring beta-lactamase AmpD1 12-nt deletion at nucleotide 5064908 and deletion of codons 144-147 by disk diffusion method. The method, boiled down:
(§1)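 Each ampD homolog gene, from PAO1 or the clinical isolate, was tested in a plasmid model system. An AmpD-deficient E. coli strain (JRG582) carrying an inducible genetic system was complemented with the gene. Read-out was the ceftazidime inhibition zone diameter in mm; lack of complementation gives a ceftazidime-resistant phenotype.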

In experiment [25] the test system is Pseudomonas aeruginosa. The experiment in a line: Antimicrobial activity against Pseudomonas aeruginosa isolate PA113 harboring beta-lactamase AmpDh3 Ala219Thr mutant obtained from patient with cystic fibrosis by agar dilution method.
For experiment [26], the system named is Pseudomonas aeruginosa. In words: Antimicrobial activity against Pseudomonas aeruginosa isolate GB57 harboring beta-lactamase AmpD1 Val10Ile mutant obtained from patient with non-cystic fibrosis by Etest.
Experiment [27] has as its system Pseudomonas aeruginosa. The experiment in a line: Antimicrobial activity against Pseudomonas aeruginosa isolate TX291 harboring beta-lactamase AmpD1 11-nt deletion at nt 5064907 and frameshift mutation obtained from patient with non-cystic fibrosis by agar dilution method.
Experiment [28] deals with Pseudomonas aeruginosa. The experiment in a line: Antimicrobial activity against Pseudomonas aeruginosa isolate PA22 obtained from patient with cystic fibrosis harboring beta-lactamase AmpDh3 Asp137Gly, Ala219Thr mutant by disk diffusion method. An outline of the steps:
as §1

Experiment [29] concerns Pseudomonas aeruginosa. The experiment in a line: Antimicrobial activity against Pseudomonas aeruginosa isolate PA22 obtained from patient with cystic fibrosis harboring beta-lactamase AmpD1 Gly148ala and Asp183Tyr mutant by disk diffusion method. The method, boiled down:
as §1

The subject of experiment [30] is Pseudomonas aeruginosa. The experiment in a line: Antimicrobial activity against Pseudomonas aeruginosa isolate PA113 harboring beta-lactamase AmpD1 Gly148Ala, Asp183Tyr mutant obtained from patient with cystic fibrosis by agar dilution method.
For experiment [31], the system named is Pseudomonas aeruginosa. The experiment in a line: Antimicrobial activity against Pseudomonas aeruginosa isolate TX292 harboring beta-lactamase AmpD1 11-nt deletion at nt 5064907 and frameshift mutation obtained from patient with non-cystic fibrosis by agar dilution method.
Experiment [32] relates to Pseudomonas aeruginosa. The experiment in a line: Antimicrobial activity against Pseudomonas aeruginosa PAO1 expressing beta-lactamase AmpDh3 by disk diffusion method. An outline of the steps: as §1
In experiment [33] the test system is Pseudomonas aeruginosa. In words: Antimicrobial activity against Pseudomonas aeruginosa isolate GB57 obtained from patient with non-cystic fibrosis by broth microdilution method.
For experiment [34], the system named is Pseudomonas aeruginosa. In words: Antimicrobial activity against Pseudomonas aeruginosa isolate 164CD harboring beta-lactamase AmpD1 Leu32Pro, Gly46Ser, Gly148Ala mutant obtained from patient with non-cystic fibrosis by agar dilution method.
In experiment [35] the test system is Pseudomonas aeruginosa. The experiment in a line: Antimicrobial activity against Pseudomonas aeruginosa isolate GB61 obtained from patient with non-cystic fibrosis by broth microdilution method.
Experiment [36] deals with Pseudomonas aeruginosa. In words: Antimicrobial activity against Pseudomonas aeruginosa isolate PA367 obtained from patient with cystic fibrosis harboring beta-lactamase AmpD1 Gly148ala and Asp183Tyr mutant by disk diffusion method. An outline of the steps:
as §1

In experiment [37] the test system is Pseudomonas aeruginosa. In words: Antimicrobial activity against Pseudomonas aeruginosa PAO1 expressing beta-lactamase AmpD1 by disk diffusion method. An outline of the steps: as §1
The test system of experiment [38] is Pseudomonas aeruginosa. In words: Antimicrobial activity against Pseudomonas aeruginosa isolate TX291 harboring beta-lactamase AmpDh3 Ala208Val mutant obtained from patient with non-cystic fibrosis by agar dilution method.
In experiment [39] the test system is Pseudomonas aeruginosa. In words: Antimicrobial activity against Pseudomonas aeruginosa isolate PA367 obtained from patient with cystic fibrosis harboring beta-lactamase AmpDh3 Asp137Gly, Ala219Thr mutant by disk diffusion method. An outline of the steps:
as §1

The subject of experiment [40] is Pseudomonas aeruginosa. The experiment in a line: Antimicrobial activity against Pseudomonas aeruginosa isolate PA24 obtained from patient with cystic fibrosis harboring beta-lactamase AmpDh3 Ala219Thr mutant by disk diffusion method. An outline of the steps: as §1
The subject of experiment [41] is Pseudomonas aeruginosa. The experiment in a line: Antimicrobial activity against Pseudomonas aeruginosa isolate GB61 harboring beta-lactamase AmpD1 Gly148Ala mutant obtained from patient with non-cystic fibrosis by Etest.
Experiment [42] concerns Pseudomonas aeruginosa. The experiment in a line: Antimicrobial activity against Pseudomonas aeruginosa PAO1 expressing beta-lactamase AmpDh2 by disk diffusion method. An outline of the steps:
as §1

Converted amounts (≈) assume the structure as drawn.

Regarding `C[C@H]1[C@H](NC(=O)/C(=N\OC(C)(C)C(=O)O)c2csc(N)n2)C(=O)N1S(=O)(=O)O` [AZTREONAM], the MIC in experiment [1] is 16 µg/mL (≈ 36.7 µM); in experiment [2] it was 48 µg/mL (≈ 110 µM); in [3] it was greater than 256 µg/mL; in experiment [4], 128 µg/mL (≈ 294 µM); in experiment [5], 64 µg/mL (≈ 147 µM); in [6], greater than 256 µg/mL. Moreover, the MIC in experiment [7] was 4 µg/mL (≈ 9.19 µM); in experiment [8] it was 4 µg/mL (≈ 9.19 µM); in experiment [9], 64 µg/mL (≈ 147 µM); in experiment [10] it was 4 µg/mL (≈ 9.19 µM).
With `CO/N=C(\C(=O)N[C@@H]1C(=O)N2C(C(=O)[O-])=C(C[N+]3(C)CCCC3)CS[C@H]12)c1csc(N)n1` [CEFEPIME], the MIC is 16 µg/mL (≈ 33.3 µM) in experiment [1]; 32 µg/mL (≈ 66.6 µM) in experiment [2]; greater than 256 µg/mL in experiment [3]; 64 µg/mL (≈ 133 µM) in experiment [4]; 32 µg/mL (≈ 66.6 µM) in experiment [5]; greater than 256 µg/mL in experiment [6]. In addition, the MIC was 16 µg/mL (≈ 33.3 µM) in experiment [7], 1 µg/mL (≈ 2.08 µM) in experiment [8], 32 µg/mL (≈ 66.6 µM) in experiment [9] and 16 µg/mL (≈ 33.3 µM) in experiment [10].
On to `CCN1CCN(C(=O)N[C@@H](C(=O)N[C@@H]2C(=O)N3[C@@H]2SC(C)(C)[C@@H]3C(=O)O)c2ccccc2)C(=O)C1=O` [PIPERACILLIN], for which the MIC in [1] is 128 µg/mL (≈ 247 µM); in [11], 64 µg/mL; in [12] it was 4 µg/mL (≈ 7.73 µM); in experiment [2], greater than 256 µg/mL; in experiment [13], 128 µg/mL; in [14], greater than 256 µg/mL. The MIC in [15] is 64 µg/mL; in experiment [16], greater than 256 µg/mL; in [3], greater than 256 µg/mL; in experiment [4], 256 µg/mL (≈ 495 µM); in experiment [17], 4 µg/mL; in [5] it was 256 µg/mL (≈ 495 µM). Besides, the MIC in experiment [18] is 64 µg/mL; in experiment [7] it was 128 µg/mL (≈ 247 µM); in experiment [19] it was greater than 256 µg/mL; in experiment [20], greater than 1020 µg/mL; in experiment [21], greater than 256 µg/mL; in experiment [9], 256 µg/mL (≈ 495 µM). Besides, the MIC in experiment [10] was 64 µg/mL (≈ 124 µM); in [22], greater than 256 µg/mL.
With `CC(C)(O/N=C(\C(=O)N[C@@H]1C(=O)N2C(C(=O)[O-])=C(C[n+]3ccccc3)CS[C@H]12)c1csc(N)n1)C(=O)O` [CEFTAZIDIME], the MIC in experiment [1] is 32 µg/mL (≈ 58.5 µM); in experiment [4], 128 µg/mL (≈ 234 µM); in experiment [5], 32 µg/mL (≈ 58.5 µM); in [33] it was greater than 128 µg/mL; in [35], 128 µg/mL (≈ 234 µM); in [7] it was 16 µg/mL (≈ 29.3 µM). Also, the MIC in [8] turned out to be 1 µg/mL (≈ 1.83 µM); in experiment [20], 128 µg/mL (≈ 234 µM); in [9] it was 32 µg/mL (≈ 58.5 µM); in experiment [10], 32 µg/mL (≈ 58.5 µM). The “diameter of the inhibition zone (DIZ)” value in [23] was found to be 10 mm; in [24] it was 6 mm; in experiment [25], 9 mm; in experiment [26], 10 mm; in experiment [27], 11 mm; in experiment [28], 10 mm. The “diameter of the inhibition zone (DIZ)” value is listed as 8 mm in experiment [29]; 8 mm in [30]; 11 mm in experiment [31]; 18 mm in experiment [32]; 8 mm in [34]; 8 mm in experiment [36]. Further, the “diameter of the inhibition zone (DIZ)” value in experiment [37] was 17 mm; in experiment [38] it was 8 mm; in experiment [39] it was 10 mm; in [40], 9 mm; in experiment [41] it was 12 mm; in experiment [42], 6 mm.
